Shown are actives, neighbours in structure and some others; about 1.1% of the full set was active somewhere.
GC-B act: human GC-B receptor activators, primary screen, HEK293 GC-B cells, cGMP TR-FRET, EC30 CNP | 0% at EC30 CNP, 100% saturating CNP | Atrial natriuretic peptide receptor 2 (Homo sapiens), P20594 | AID 1920062, 2024 | activation, % at 10 µM | actives 0.11% (n = 370,000);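 active = activation at 10 µM reaching about 35% in either raw or pattern-adjusted values, limit read from the data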
Target sequence (P20594 whole entry, looked up): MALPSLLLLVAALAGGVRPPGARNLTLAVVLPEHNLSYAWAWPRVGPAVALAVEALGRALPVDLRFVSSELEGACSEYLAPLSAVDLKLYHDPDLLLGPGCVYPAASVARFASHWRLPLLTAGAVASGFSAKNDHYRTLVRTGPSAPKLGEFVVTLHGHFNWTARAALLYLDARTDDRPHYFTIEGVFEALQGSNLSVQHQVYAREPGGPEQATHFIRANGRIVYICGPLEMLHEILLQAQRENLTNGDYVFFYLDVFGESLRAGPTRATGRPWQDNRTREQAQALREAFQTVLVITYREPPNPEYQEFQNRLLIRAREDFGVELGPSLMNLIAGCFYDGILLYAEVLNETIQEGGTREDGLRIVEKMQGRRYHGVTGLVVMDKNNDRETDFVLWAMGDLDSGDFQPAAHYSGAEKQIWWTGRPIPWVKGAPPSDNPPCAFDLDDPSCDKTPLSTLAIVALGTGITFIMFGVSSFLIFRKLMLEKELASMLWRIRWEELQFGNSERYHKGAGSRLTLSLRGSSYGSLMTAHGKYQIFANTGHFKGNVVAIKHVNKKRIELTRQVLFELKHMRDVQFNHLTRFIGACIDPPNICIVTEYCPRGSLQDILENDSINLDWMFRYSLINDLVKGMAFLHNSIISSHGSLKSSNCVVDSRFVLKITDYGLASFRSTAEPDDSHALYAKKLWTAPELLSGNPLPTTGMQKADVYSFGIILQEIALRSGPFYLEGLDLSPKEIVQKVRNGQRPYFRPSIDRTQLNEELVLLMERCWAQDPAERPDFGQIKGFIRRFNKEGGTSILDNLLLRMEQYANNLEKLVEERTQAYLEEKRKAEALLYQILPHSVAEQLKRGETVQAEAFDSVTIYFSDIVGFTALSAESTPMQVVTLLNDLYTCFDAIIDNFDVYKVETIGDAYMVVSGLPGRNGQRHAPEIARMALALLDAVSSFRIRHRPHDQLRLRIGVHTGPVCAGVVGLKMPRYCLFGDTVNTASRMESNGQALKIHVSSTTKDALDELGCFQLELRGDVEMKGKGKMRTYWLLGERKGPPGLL
SKN-1 block: suppressors of acrylamide-induced Pgst-4::GFP reporter in worms, primary screen, SKN-1 inhibitor project, whole organism, uHTS, GFP/RFP fluorescence ratio, strain VP596. C. elegans VP596 Pgst-4::GFP/RFP ratio, 24 h. actives 0.49% (n = 360,000). inhibition, % at 21.8 µM;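 active = interference check ratio from 0.5 to 1.5 plus GFP to RFP signal ratio inhibition reaching or exceeding a fixed threshold, cut at about 30% in these data, passing the limit was not always enough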
GC-A act: GC-A stimulated cGMP production enhancers – HEK293 GC-A cells, cGMP TR-FRET, EC30 ANP, primary screen; 0% at EC30 ANP, 100% saturating ANP; actives 0.14% (n = 370,000); Atrial natriuretic peptide receptor 1 (Homo sapiens), P16066; activation, % at 10 µM; AID 1671463, 2021; in the data active = activation above about 40%
MT1-MMP act inh: blockers of MT1-MMP proenzyme processing, primary screen, HT1080 RFP-PRO-GFP cells, GFP/RFP fluorescence | actives 0.061% (n = 360,000) | GFP/RFP ratio change, % at 20 µM | GFP/RFP ratio fluorescence, overnight; percent of plate control window, DMSO zero | Matrix metalloproteinase-14 (Homo sapiens), P50281;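 active = GFP/RFP ratio change of at least 30% with cell ATP level not reduced by more than half and red fluorescence within 50% of control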
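Assay system: HT1080 RFP-PRO-GFP cells. Benchmarks: DMSO vehicle wells and RFP-L50D-GFP reporter cell wells. Times: overnight cell settling, then overnight compound exposure, 37 °C, 5% CO2. Compound: 20 µM single dose, 1% DMSO. Read-out basis: GFP/RFP fluorescence ratio.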
Tb MetRS inh: T. brucei MetRS inhibitors, primary screen, biochemical, luminescence; AID 624268, 2012; actives 0.4% (n = 360,000); inhibition, % at 11.9 µM; methionyl-tRNA synthetase (Trypanosoma brucei brucei); purified T. brucei MetRS, ATP depletion, Kinase-Glo luminescence;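 active = inhibition above a per-plate cutoff of the control wells' mean inhibition plus 3 SD, cut at about 5.5% in these data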;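 also: 0% = DMSO wells median and 100% = median of wells with control inhibitor compound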
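Material: parasite MetRS enzyme / Replication: singlicate, one well per compound / Signal: luminescence of leftover ATP / Schedule: 2 h aminoacylation at 25 °C after 15 min preincubation / Medium: HEPES-MgCl2-KCl buffer plus DTT, spermine, BSA, pyrophosphatase / Doses: 11.9 µM single point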
Bfl-1 A1 inh: caspase 3/7 activation in MEF A1-2A-BIM cells, primary screen, A1 inhibitor project, cell-based, luminescence, HTS; Caspase-Glo 3/7 luminescence, 3 h; percent of clofoctol response, vehicle zero; caspase activation, % (test concentration not listed); actives 0.066% (n = 330,000); AID 2462, 2010;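 active = over half of replicate activation scores above 10%, or exactly half above 10 with the replicate mean above 10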
* marks the source's active call; other numbers are inactive results; . = no result given.

SMILES | GC-B act | SKN-1 block | GC-A act | MT1-MMP act inh | Tb MetRS inh | Bfl-1 A1 inh
O=C(CSc1nc2ccccc2o1)Nc1cc(C(F)(F)F)ccc1N1CCOCC1 | -2 | -14 | -8 | -15 | 0 | 0
O[C@H](COc1cccc(C(F)(F)F)c1)CN1CCC(C(O)(c2ccccc2)c2ccccc2)CC1 | -7 | . | -13 | . | . | .
N#C/C(=C/C1=C(N2CCOCC2)C(=C/c2ccc(Cl)cc2)/CC1)C(=O)Nc1ccccc1F | 0 | 44* | 0 | 8 | 0 | .
Clc1ccc(-c2nc(-c3cnccn3)no2)cc1 | -3 | 46* | 3 | 3 | 0 | -6
Cc1ccc(-n2nnc(-c3nccs3)n2)cc1 | -1 | 29 | 1 | 8 | 0 | -10
O=C(Nc1ccc2nc(-c3ccccc3)oc2c1)c1ccco1 | -6 | 75* | -10 | 5 | 0 | -3
O=S1(=O)c2ccc(Br)cc2OC[C@@H](c2ccccc2)N1Cc1cn(Cc2ccccc2)nn1 | 10 | . | 0 | . | . | .
CCCNC(=O)COC(=O)c1[nH]c(C)c(C(=O)OCC)c1C | -1 | 35* | 3 | 2 | 0 | 0
Cc1ccc(Cc2c(-c3ccc(C)cc3)nc3cc(C)ccn23)cc1 | 29 | 15 | 29 | -1 | -1 | .
O=C(Nc1cccc(Cl)c1)c1cc(-c2ccco2)on1 | -3 | 39* | 0 | 1 | 1 | 1
COCC(=O)NCCc1nc2ccccc2[nH]1 | 2 | 13 | 6 | 1 | -1 | -1
O=C1CC(Sc2nnnn2-c2ccccc2)C(=O)N1c1cccc(Cl)c1 (stereo not drawn) | 36* | -2 | 29 | 4 | 0 | -1
CCC(=O)N1CCN(c2ccc(NC(=O)c3cc4ccccc4o3)cc2Cl)CC1 | 0 | 31* | -2 | -15 | -2 | -2
Cn1c(N=Nc2ccccc2)nc2ccccc21 | -7 | 40* | -1 | 2 | -2 | 0
Cc1ccc(NC(=O)c2ccc(N/N=C/c3cccc(O)c3)c([N+](=O)[O-])c2)cc1 | -7 | 9 | -7 | 28 | -1 | 36*
CCOc1ccc(C2c3[nH]c4ccccc4c3C[C@H]3C(=O)N(C4CCN(Cc5ccccc5)CC4)CC(=O)N23)cc1OC (stereo partly drawn) | 3 | -9 | -3 | 1 | -1 | 0
O=C(Nc1c(Cl)cccc1Cl)c1cc(-c2ccco2)on1 | 4 | -8 | 9 | -2 | 0 | -2
CCCSc1ccc2nc(-c3ccccc3)cn2c1 | 0 | 50* | -1 | 1 | -1 | -9
C#CCNC(=O)C[C@H]1C[C@@]2(C(=O)OC)C(=C[C@H](COCc3ccccc3)O[C@@H]2C)N(Cc2ccc(Cl)cc2Cl)C1=O | -1 | . | -5 | . | . | .
CSc1nnc(-c2ccc(Cl)cc2Cl)o1 | -12 | 20 | 19 | 6 | 0 | -1
COc1ccc(CNC(=S)OC2CCC23CCC(c2ccccc2)CC3)cc1 (stereo not drawn) | 4 | . | -1 | . | . | .
O=c1[nH]cnc2c1cnn2Cc1ccccc1Cl | -4 | 9 | 1 | 2 | 0 | -1
Brc1ccc(CSc2nnc(-c3ccco3)o2)cc1 | -4 | 94* | -2 | 3 | 0 | 1
Cc1ccc(CSc2nnc(-c3ccco3)o2)cc1 | -3 | 82* | -2 | 9 | 0 | 1
Cc1ccccc1Cn1cc(CN2[C@H](CC(C)C)COc3cc(Br)ccc3S2(=O)=O)nn1 | 4 | . | -2 | . | . | .
SMILES | GC-B act | SKN-1 block | GC-A act | MT1-MMP act inh | Tb MetRS inh | Bfl-1 A1 inh
Cc1noc(C)c1S(=O)(=O)N(C)C[C@H]1Oc2c(NC(=O)Nc3ccc(C(F)(F)F)cc3)cccc2C(=O)N([C@H](C)CO)C[C@@H]1C | -1 | 8 | -2 | 6 | 1 | 1
O=c1c2ccccc2oc2ccc(-c3ccc4[nH]ccc4c3)cc12 | 1 | 62* | 2 | -3 | 0 | -4
Cc1ccc(NC(=S)NC(=O)C2CC2)c(C)c1 | 4 | 45* | -1 | 0 | 0 | 1
C=CCNC(=O)Cn1nc(-c2ccccc2)ccc1=O | 1 | 2 | -2 | -4 | -1 | 0
Cc1ccc2sc(NC(=O)c3cccc(N4C(=O)CCC4=O)c3)nc2c1C | -1 | 38* | 38 | -2 | 0 | 1
c1ccc(OCc2nc(-c3cccs3)no2)cc1 | -3 | 40* | 1 | 5 | 0 | -2
COc1ccc(-c2nc(-c3ccccn3)ncc2S(C)(=O)=O)cc1 | -3 | 3 | 0 | 1 | 0 | 1
Cc1ccc(Nc2c(-c3cccnc3)nc3ccc(Br)cn23)cc1 | 44* | -6 | 45* | 3 | -1 | -1
Clc1cccc(CN2CCc3c([nH]c4ccccc34)C2)c1 | -1 | 7 | -5 | -4 | 5 | 0
O=C(CCN1CCOCC1)c1ccc(Cl)cc1 | -4 | -6 | 58* | -1 | -1 | 1
O=[N+]([O-])c1ccc(Nc2ccc(Cl)cc2)nc1 | -8 | 39* | 3 | 3 | 0 | 0
O=[N+]([O-])c1cccc(-c2csc(Nc3ccccc3)n2)c1 | -2 | 35* | 4 | -1 | -1 | 1
COC(=O)[C@]12C[C@H](CC(=O)N3CCCCC3)C(=O)N(Cc3ccc4c(c3)OCO4)C1=C[C@H](C(C)C)O[C@@H]2C1CC1 | -11 | . | -8 | . | . | .
CC(C)c1ccc(CNc2ccc([N+](=O)[O-])cn2)cc1 | 4 | 9 | 4 | -5 | -2 | 0
COc1ccc(Cn2cc(CN3CC=CS3(=O)=O)nn2)cc1 | 4 | . | 1 | . | . | .
CCOC(=O)c1ccc(Nc2nnc(C(C)(C)C)c(=O)[nH]2)cc1 | 3 | 37* | 1 | . | -1 | 0
CCOc1cc(N2CCOCC2)c(OCC)cc1NC(=O)c1ccc(-n2ccnc2)c([N+](=O)[O-])c1 | 6 | -11 | 0 | -1 | 2 | 1
Nc1cc2nsnc2cc1Br | -15 | -8 | -15 | -9 | 12* | 0
COc1ccc(NC(=O)NNC(=O)CCC(=O)Nc2ccccc2Cl)cc1 | 0 | -5 | 4 | 0 | 0 | 1
